Assay results as given in ChEMBL document CHEMBL5247576, “Modulation of autophagy by the novel mitochondrial complex I inhibitor Authipyrin” (Bioorg Med Chem, 2019).
The source made the active and inactive calls. The calls are words filed in the database; no cut-off is given here.

Legend:
MCF7 [1] = assay: Inhibition of starvation-induced autophagy in human MCF7 cells assessed as reduction of LC3-II lipidation at 1 uM in presence of chloroquine by immunoblotting analysis; format: functional, cell-based
Procedure, shortened: (§1)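 Cells were starved in EBSS for the indicated times, with or without chloroquine (50 μM) and compound (1 μM). Cells were then lysed and LC3 lipidation was assessed by immunoblot. n = 3.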

HeLa = assay: Inhibition of starvation-induced autophagy in human HeLa cells assessed as reduction of LC3-II lipidation at 1 uM in presence of chloroquine by immunoblotting analysis; format: functional, cell-based; procedure, shortened: as §1
HEK-293T = assay: Inhibition of starvation-induced autophagy in human HEK293T cells assessed as reduction of LC3-II lipidation at 1 uM in presence of chloroquine by immunoblotting analysis; format: functional, cell-based; procedure, shortened: as §1
[2] = Inhibition of rapamycin-induced autophagy in human MCF7 cells expressing eGFP-tagged LC3 incubated for 3 hrs in presence of chloroquine by Hoechst staining based fluorescence microscopic analysis; format: functional, cell-based
[3] = biological target: T1, Inactive tyrosine-protein kinase PEAK1 (Homo sapiens, UniProt Q9H792); assay: Inhibition of PEAK1 (unknown origin) at 1 uM relative to control
Procedure, shortened: (§2)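 Single-point kinase profiling run at 1 μM compound against a full kinase panel. Values are percent inhibition of kinase activity.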

[4] = biological target: Cyclin-dependent kinase 19 (Homo sapiens) (UniProt Q9BWU1); assay: Inhibition of GST-tagged human recombinant CDK11 (1 to 795 residues) expressed in baculovirus expression system at 1 uM relative to control; procedure, shortened: as §2
[5] = tested on: T2, Discoidin domain-containing receptor 2 (Homo sapiens), Q16832 [N456S]; assay: Inhibition of GST/His-tagged human recombinant DDR2 N456S mutant (422 to 855 residues) expressed in baculovirus expression system at 1 uM relative to control
T2 sequence (whole entry): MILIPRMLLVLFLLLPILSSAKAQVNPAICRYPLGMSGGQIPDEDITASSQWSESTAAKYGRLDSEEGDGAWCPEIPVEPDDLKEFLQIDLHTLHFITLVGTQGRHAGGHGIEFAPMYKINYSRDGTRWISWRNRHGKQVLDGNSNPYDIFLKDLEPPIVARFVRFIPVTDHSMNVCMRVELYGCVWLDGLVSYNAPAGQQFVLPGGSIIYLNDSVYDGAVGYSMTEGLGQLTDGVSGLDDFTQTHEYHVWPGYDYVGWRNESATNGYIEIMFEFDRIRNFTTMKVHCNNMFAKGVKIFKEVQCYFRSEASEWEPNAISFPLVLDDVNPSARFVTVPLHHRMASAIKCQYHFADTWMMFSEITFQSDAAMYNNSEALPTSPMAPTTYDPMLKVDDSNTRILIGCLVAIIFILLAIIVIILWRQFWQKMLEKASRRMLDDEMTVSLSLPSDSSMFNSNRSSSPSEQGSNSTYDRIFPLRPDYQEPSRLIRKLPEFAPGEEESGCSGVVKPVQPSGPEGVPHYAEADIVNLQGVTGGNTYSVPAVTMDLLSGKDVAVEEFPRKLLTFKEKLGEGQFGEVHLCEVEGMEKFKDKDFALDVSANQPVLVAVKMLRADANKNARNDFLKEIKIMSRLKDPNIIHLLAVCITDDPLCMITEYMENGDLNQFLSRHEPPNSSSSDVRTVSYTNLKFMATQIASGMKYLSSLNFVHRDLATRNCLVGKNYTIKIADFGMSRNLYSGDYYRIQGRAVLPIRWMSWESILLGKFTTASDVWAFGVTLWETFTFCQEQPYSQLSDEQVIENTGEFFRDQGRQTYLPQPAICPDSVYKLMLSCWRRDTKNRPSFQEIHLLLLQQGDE
Procedure, shortened: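 Single-point kinase panel (SelectScreen) run with the compound at 1 μM. Activity is reported as percent inhibition.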

[6] = biological target: T3, Serine/threonine-protein kinase haspin (Homo sapiens) (UniProt Q8TF76); assay: Inhibition of GST-tagged human recombinant haspin (471 to 798 residues) expressed in insect cells at 1 uM relative to control; procedure, shortened: as §2
T3 sequence (whole entry): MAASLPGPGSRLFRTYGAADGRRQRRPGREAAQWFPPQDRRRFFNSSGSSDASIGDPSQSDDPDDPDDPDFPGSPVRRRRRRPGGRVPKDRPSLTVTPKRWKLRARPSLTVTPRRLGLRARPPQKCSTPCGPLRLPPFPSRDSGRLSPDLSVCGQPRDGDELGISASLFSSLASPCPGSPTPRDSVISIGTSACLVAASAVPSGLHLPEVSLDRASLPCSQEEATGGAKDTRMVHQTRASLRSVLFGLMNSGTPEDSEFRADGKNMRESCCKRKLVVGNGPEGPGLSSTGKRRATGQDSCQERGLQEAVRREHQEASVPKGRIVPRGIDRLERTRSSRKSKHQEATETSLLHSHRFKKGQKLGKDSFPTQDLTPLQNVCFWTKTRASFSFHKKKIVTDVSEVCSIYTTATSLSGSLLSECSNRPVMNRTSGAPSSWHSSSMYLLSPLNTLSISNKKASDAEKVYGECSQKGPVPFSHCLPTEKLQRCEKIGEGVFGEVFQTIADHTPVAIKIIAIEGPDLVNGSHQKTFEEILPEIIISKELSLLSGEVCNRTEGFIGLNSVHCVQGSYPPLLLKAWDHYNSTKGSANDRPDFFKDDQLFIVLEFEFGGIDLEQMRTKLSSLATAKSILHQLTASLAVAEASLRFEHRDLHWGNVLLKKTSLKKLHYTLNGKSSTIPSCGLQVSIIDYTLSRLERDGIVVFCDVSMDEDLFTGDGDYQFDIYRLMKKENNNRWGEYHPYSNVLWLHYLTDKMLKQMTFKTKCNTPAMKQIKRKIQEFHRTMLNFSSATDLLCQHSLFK

[7] = biological target: T1, Inactive tyrosine-protein kinase PEAK1; assay: Inhibition of PEAK1 (unknown origin) relative to control; conditions: concentration not given here
Procedure, shortened: (§3)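 Follow-up on kinases showing more than 50% single-point inhibition. Each kinase was screened against decreasing compound concentrations, with a top concentration of 1 μM, to derive the IC50. Percent inhibition was also reported from this dose-response series.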

[8] = biological target: Cyclin-dependent kinase 19 (Homo sapiens) (UniProt Q9BWU1); assay: Inhibition of GST-tagged human recombinant CDK11 (1 to 795 residues) expressed in baculovirus expression system relative to control; conditions: concentration not given here; procedure, shortened: as §3
[9] = tested on: T2, Discoidin domain-containing receptor 2 (Homo sapiens), Q16832 [N456S]; assay: Inhibition of GST/His-tagged human recombinant DDR2 N456S mutant (422 to 855 residues) expressed in baculovirus expression system relative to control; conditions: concentration not given here
[10] = biological target: T3, Serine/threonine-protein kinase haspin (Homo sapiens); assay: Inhibition of GST-tagged human recombinant haspin (471 to 798 residues) expressed in insect cells relative to control; conditions: concentration not given here; procedure, shortened: as §3
[11] = biological target: T1, Inactive tyrosine-protein kinase PEAK1; assay: Inhibition of PEAK1 (unknown origin); procedure, shortened: as §3
[12] = biological target: Discoidin domain-containing receptor 2 (Homo sapiens, UniProt Q16832, N456S); assay: Inhibition of GST/His-tagged human recombinant DDR2 N456S mutant (422 to 855 residues) expressed in baculovirus expression system
Procedure, shortened: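 Kinase profiling panel (SelectScreen). The kinase was tested against decreasing concentrations of the compound, starting at a highest concentration of 1 μM, and IC50 was derived from the dose-response.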

[13] = biological target: T4, Serine/threonine-protein kinase haspin (Homo sapiens, UniProt Q8TF76); assay: Inhibition of GST-tagged human recombinant haspin (471 to 798 residues) expressed in insect cells; procedure, shortened: as §3
T4 sequence (Q8TF76 whole entry): T3 sequence (whole entry)

MCF7 [14] = assay: Inhibition of mitochondrial complex I in human MCF7 cells expressing LC3 by Seahorse XF plasma membrane permeabilizer analysis; format: cell membranes
Procedure, shortened: (§4)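 MCF7/LC3 cells were permeabilized with plasma membrane permeabilizer, then given DMSO, compound (1 μM) or a complex-specific control inhibitor together with that complex's substrates. Oligomycin and antimycin A injections followed. Oxygen consumption rate was read on a Seahorse XF analyzer. Data are mean ± SD, n = 3.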

MCF7 [15] = assay: Inhibition of mitochondrial complex II in human MCF7 cells expressing LC3 by Seahorse XF plasma membrane permeabilizer analysis; format: cell membranes; procedure, shortened: as §4
MCF7 [16] = assay: Inhibition of mitochondrial complex IV in human MCF7 cells expressing LC3 by Seahorse XF plasma membrane permeabilizer analysis; format: cell membranes; procedure, shortened: as §4
Bos taurus = species: Bos taurus; assay: Inhibition of NADH-Coenyme Q reductase in bovine heart mitochondria; conditions: dose 0.3-10 µM
Procedure, shortened: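 Isolated bovine heart mitochondria were assayed for NADH-coenzyme Q reductase activity across a dose range of compound. Rotenone served as the control inhibitor. Data are mean ± SD, n = 2.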

[17] = Inhibition of starvation-induced autophagy in human MCF7 cells expressing eGFP-tagged LC3 incubated for 3 hrs in presence of chloroquine by automated fluorescence microscopy

T1 sequence (Q9H792 whole entry): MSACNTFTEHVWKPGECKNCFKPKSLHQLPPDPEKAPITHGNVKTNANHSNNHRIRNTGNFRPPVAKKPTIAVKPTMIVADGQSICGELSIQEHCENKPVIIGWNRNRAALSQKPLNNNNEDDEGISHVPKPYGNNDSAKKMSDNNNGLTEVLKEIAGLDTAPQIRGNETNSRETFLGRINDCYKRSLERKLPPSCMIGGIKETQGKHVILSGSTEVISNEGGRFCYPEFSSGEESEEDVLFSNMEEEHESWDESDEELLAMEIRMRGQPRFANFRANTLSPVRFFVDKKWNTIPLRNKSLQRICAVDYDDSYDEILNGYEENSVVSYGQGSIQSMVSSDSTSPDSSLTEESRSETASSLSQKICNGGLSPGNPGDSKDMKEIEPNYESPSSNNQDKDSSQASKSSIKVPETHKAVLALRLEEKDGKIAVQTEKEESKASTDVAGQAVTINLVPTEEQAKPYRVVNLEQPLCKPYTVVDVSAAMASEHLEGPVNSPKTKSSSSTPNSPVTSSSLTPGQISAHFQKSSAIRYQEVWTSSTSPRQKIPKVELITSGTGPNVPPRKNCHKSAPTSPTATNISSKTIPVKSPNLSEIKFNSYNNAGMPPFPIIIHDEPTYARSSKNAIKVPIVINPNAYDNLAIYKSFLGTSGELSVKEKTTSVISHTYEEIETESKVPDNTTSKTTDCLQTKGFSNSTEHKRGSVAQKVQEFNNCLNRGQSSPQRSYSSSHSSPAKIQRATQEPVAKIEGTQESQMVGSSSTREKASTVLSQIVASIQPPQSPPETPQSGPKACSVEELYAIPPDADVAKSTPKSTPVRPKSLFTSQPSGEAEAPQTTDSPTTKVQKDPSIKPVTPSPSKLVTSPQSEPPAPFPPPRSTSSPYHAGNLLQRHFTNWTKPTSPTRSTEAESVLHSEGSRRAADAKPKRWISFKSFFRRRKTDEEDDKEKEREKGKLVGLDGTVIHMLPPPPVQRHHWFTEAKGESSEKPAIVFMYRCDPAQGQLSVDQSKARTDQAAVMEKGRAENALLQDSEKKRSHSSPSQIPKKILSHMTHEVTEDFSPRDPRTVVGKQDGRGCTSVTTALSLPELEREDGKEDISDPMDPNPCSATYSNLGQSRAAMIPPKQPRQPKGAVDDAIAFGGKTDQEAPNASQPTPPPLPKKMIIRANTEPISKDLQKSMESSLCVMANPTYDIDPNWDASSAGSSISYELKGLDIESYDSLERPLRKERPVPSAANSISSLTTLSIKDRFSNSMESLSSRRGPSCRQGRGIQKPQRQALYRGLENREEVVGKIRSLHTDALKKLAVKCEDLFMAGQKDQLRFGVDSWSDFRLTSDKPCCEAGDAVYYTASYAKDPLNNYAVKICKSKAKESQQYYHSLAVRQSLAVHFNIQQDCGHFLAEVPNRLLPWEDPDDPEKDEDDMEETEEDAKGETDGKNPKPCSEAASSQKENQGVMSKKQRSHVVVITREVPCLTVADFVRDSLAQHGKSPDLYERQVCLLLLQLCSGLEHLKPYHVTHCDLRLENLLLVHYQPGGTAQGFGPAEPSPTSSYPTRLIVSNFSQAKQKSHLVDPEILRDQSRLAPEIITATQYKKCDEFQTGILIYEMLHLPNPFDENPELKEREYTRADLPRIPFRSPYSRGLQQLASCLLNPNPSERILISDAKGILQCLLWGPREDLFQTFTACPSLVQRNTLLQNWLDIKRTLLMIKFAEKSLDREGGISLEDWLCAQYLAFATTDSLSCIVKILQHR
Cyclin-dependent kinase 19 (Homo sapiens), sequence (Q9BWU1 whole entry, the tested form may be a part): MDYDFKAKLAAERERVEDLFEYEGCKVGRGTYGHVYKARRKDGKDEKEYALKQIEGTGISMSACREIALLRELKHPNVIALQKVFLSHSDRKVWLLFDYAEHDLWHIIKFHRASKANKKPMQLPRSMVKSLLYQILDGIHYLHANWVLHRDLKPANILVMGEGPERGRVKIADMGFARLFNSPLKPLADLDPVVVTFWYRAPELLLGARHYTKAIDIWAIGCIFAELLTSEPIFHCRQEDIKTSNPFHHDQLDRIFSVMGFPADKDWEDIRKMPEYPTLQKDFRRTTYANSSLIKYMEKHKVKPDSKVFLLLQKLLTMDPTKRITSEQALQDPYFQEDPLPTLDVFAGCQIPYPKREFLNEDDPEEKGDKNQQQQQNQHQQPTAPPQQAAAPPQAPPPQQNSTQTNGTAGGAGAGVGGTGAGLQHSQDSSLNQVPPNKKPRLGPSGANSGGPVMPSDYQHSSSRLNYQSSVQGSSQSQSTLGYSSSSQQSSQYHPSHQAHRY

O=C(c1ccc2c(c1)OCCO2)C1CCN(c2ncnc3sccc23)CC1
inhibition (MCF7 [1]): Active
inhibition (HeLa): Active
inhibition (HEK-293T): Active
IC50 [2]: 180 nM
inhibition [3]: 83%
inhibition [4]: 70%
inhibition [5]: 58%
inhibition [6]: 51%
inhibition [7]: 68%
inhibition [8]: 47%
inhibition [9]: 38%
inhibition [10]: 33%
IC50 [11]: 620 nM
IC50 [12]: > 1000 nM
IC50 [13]: > 1000 nM
inhibition (MCF7 [14]): Active
inhibition (MCF7 [15]): inactive
inhibition (MCF7 [16]): inactive
inhibition (Bos taurus): Dose-Dependent Effect
IC50 [17]: 20 nM
